Assay results taken from ChEMBL document CHEMBL1139553, “Synthesis of dehydroalanine fragments as thiostrepton side chain mimetics” (Bioorg Med Chem Lett, 2005).

Legend:
[1] = system: Ribosome; experiment: Inhibition of bacterial translation by blocking the function of the ribosomal GTPase center at 150 uM concentration; assay type: subcellular; conditions: Escherichia coli
Procedure, shortened: (§1)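 Translation inhibition was tested at a single compound concentration, since limited solubility ruled out dose-response data at higher concentrations. Percent inhibition is the mean of three replicate experiments per compound (±10%).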

[2] = system: Ribosome; experiment: Inhibition of bacterial translation by blocking the function of the ribosomal GTPase center at 400 uM concentration; assay type: subcellular; conditions: Escherichia coli; procedure, shortened: as §1
[3] = system: Ribosome; experiment: Inhibition of bacterial translation by blocking the function of the ribosomal GTPase center at 0.17 uM concentration; assay type: subcellular; conditions: Escherichia coli; procedure, shortened: as §1
[4] = system: Ribosome; experiment: Inhibition of bacterial translation by blocking the function of the ribosomal GTPase center at 15 uM concentration; assay type: subcellular; conditions: Escherichia coli; procedure, shortened: as §1
[5] = biological target: Ribosome; experiment: Inhibition of bacterial translation by blocking the function of the ribosomal GTPase center; assay type: subcellular, Escherichia coli

| inhibition [2] | other results | SMILES |
| --- | --- | --- |
| – | inhibition [1]: 20% | C=C(NC(=O)c1ccccn1)C(=O)N[C@@H](Cc1cn(C(=O)OC(C)(C)C)c2ccccc12)C(=O)OC |
| – | inhibition [1]: 10% | C=C(NC(=O)c1cnccn1)C(=O)N[C@@H](Cc1cn(C(=O)OC(C)(C)C)c2ccccc12)C(=O)OC |
| 15% | – | C=C(NC(=O)c1cnccn1)C(=O)N[C@@H](COC(C)(C)C)C(=O)OC |
| 20% | – | C=C(NC(=O)c1csc(-c2cccnc2)n1)C(=O)N1CCC[C@H]1C(=O)OC |
| – | inhibition [3]: 50% | C=C(NC(=O)C(=C)NC(=O)c1csc(C2=N[C@@H]3c4csc(n4)[C@H]4NC(=O)c5csc(n5)[C@H]([C@](C)(O)[C@@H](C)O)NC(=O)[C@H]5CSC(=N5)/C(=C/C)NC(=O)[C@H]([C@@H](C)O)NC(=O)c5csc(n5)[C@]3(CC2)NC(=O)[C@H](C)NC(=O)C(=C)NC(=O)[C@H](C)NC(=O)[C@H]([C@@H](C)CC)N[C@@H]2C=Cc3c([C@H](C)O)cc(nc3[C@H]2O)C(=O)O[C@@H]4C)n1)C(N)=O |
| 30% | – | C=C(NC(=O)c1csc(-c2cccnc2)n1)C(=O)N[C@@H](COC(C)(C)C)C(=O)OC |
| 25% | – | C=C(NC(=O)c1cnccn1)C(=O)N1CCC[C@H]1C(=O)OC |
| 4% | – | C=C(NC(=O)c1ccccn1)C(=O)N1CCC[C@H]1C(=O)OC |
| 40% | – | C=C(NC(=O)c1ccccn1)C(=O)N[C@@H](COC(C)(C)C)C(=O)OC |
| – | inhibition [4]: 20% | C=C(NC(=O)c1csc(-c2cccnc2)n1)C(=O)N[C@@H](Cc1c[nH]c2ccccc12)C(=O)OC |
| – | inhibition [1]: 5% | C=C(NC(=O)c1csc(-c2ccncc2)n1)C(=O)N[C@@H](COC(C)(C)C)C(=O)OC |
| 30% | – | C=C(NC(=O)c1cnccn1)C(=O)NC(=C)C(=O)OC |
| – | IC50 [5]: 40 µM | C=C(NC(=O)c1csc(-c2cccnc2)n1)C(=O)N[C@@H](Cc1cn(C(=O)OC(C)(C)C)c2ccccc12)C(=O)OC |
